In ChEMBL document CHEMBL1125384, “Inhibitors of sterol synthesis. 3 beta,25-dihydroxy-5 alpha-cholest-8(14)-en-15-one, an active metabolite of 3 beta-hydroxy-5 alpha-cholest-8(14)-en-15-one” (J Med Chem, 1992):

Key:
[1] = target: T1, 3-hydroxy-3-methylglutaryl-coenzyme A reductase (Homo sapiens) (UniProt P04035); test: % control of HMG-CoA reductase activity in CHO-K1 cells at a concentration of 0.25 uM; type: cell-based; conditions: Cricetulus griseus
T1 sequence (whole entry): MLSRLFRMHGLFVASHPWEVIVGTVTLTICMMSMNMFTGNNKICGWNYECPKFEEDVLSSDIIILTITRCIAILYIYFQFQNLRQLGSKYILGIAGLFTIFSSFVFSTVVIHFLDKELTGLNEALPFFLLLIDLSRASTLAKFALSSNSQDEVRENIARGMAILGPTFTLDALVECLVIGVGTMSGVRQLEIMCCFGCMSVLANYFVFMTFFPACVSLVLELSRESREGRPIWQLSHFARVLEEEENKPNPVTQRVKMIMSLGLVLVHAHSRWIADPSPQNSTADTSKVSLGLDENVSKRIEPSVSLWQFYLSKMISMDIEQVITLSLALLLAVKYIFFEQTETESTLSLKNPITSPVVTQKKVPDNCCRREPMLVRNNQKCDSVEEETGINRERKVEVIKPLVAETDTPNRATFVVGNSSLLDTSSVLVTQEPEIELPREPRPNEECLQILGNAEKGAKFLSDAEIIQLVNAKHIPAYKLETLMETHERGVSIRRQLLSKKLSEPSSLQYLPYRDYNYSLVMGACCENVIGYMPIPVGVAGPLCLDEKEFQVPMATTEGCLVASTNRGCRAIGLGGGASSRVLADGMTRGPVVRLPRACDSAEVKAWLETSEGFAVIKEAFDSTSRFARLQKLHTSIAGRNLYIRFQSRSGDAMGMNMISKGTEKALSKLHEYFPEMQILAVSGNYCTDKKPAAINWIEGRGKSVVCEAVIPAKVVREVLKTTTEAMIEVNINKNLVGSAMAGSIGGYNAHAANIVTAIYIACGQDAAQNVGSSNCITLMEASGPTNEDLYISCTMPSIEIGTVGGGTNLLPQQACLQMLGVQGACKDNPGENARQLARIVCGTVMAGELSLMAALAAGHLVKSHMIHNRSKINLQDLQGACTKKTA
Outline: (§1)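 CHO-K1 cells were exposed to the sterol at 0.0–2.5 μM. HMG-CoA reductase specific activity was measured in pmol min⁻¹ mg⁻¹ protein and expressed as % of the activity in sterol-free control cells. Assays were run in triplicate, with variation given as SD.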

[2] = target: T1, 3-hydroxy-3-methylglutaryl-coenzyme A reductase (Homo sapiens); test: % control of HMG-CoA reductase activity in CHO-K1 cells at a concentration of 0.5 uM; type: cell-based; conditions: Cricetulus griseus; outline: as §1
[3] = target: T1, 3-hydroxy-3-methylglutaryl-coenzyme A reductase (Homo sapiens); test: % control of HMG-CoA reductase activity in CHO-K1 cells at a concentration of 1.0 uM; type: cell-based; conditions: Cricetulus griseus; outline: as §1
[4] = target: T1, 3-hydroxy-3-methylglutaryl-coenzyme A reductase (Homo sapiens); test: % control of HMG-CoA reductase activity in CHO-K1 cells at a concentration of 2.5 uM; type: cell-based; conditions: Cricetulus griseus; outline: as §1
[5] = target: 3-hydroxy-3-methylglutaryl-coenzyme A reductase (Cricetulus griseus) (UniProt P00347); test: % control of HMG-CoA reductase activity in CHO-K1 cells at a concentration of 0.0 uM
[6] = target: 3-hydroxy-3-methylglutaryl-coenzyme A reductase (Cricetulus griseus) (UniProt P00347); test: % control of HMG-CoA reductase activity in CHO-K1 cells at a concentration of 0.1 uM

Chain of 3-hydroxy-3-methylglutaryl-coenzyme A reductase (Cricetulus griseus) (P00347 whole entry, looked up): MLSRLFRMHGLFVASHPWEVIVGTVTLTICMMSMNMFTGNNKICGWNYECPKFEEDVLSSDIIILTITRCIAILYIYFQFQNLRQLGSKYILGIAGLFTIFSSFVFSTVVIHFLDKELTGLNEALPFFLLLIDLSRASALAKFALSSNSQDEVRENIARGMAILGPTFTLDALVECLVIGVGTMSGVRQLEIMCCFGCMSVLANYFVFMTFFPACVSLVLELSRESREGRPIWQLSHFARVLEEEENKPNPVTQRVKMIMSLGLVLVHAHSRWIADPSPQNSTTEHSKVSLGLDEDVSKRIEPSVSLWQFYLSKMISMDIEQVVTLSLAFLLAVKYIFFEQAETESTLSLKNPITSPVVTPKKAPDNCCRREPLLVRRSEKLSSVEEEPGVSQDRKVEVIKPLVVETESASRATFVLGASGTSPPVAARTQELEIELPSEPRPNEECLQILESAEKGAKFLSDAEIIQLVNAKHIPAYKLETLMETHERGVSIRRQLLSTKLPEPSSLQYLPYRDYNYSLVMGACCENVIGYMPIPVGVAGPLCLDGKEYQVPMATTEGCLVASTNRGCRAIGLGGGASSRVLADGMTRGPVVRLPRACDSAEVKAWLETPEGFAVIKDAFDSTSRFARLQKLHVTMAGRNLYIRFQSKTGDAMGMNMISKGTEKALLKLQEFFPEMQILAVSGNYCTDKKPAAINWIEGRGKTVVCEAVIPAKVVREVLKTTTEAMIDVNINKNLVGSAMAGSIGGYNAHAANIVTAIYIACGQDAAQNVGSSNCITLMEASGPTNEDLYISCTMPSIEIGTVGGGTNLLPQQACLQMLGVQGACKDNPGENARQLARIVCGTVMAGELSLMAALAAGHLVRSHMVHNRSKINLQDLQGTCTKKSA

Row | Control [1] | Control [2] | Control [3] | Control [4] | Control [5] | Control [6] | Compound
1 | 33.5% | 32.2% | 34.2% | 21.5% | 100% | 63.4% | C[C@H](CCCC(C)(C)O)C1CC(=O)C2=C3CCC4CC(O)CCC4(C)C3CCC21C (some centres not stated)
2 | 52.1% | 42.2% | 35.8% | 24.4% | 100% | 61.9% | CC(C)CCC[C@@H](C)[C@H]1CC(=O)C2=C3CC[C@H]4C[C@@H](O)CC[C@]4(C)[C@H]3CC[C@@]21C
